Assay results from paper PMC6606825 (Journal of Ginseng Research, 2018).
Marks after values point to notes of the source that are not given here.

Assay: Pharmacokinetics of CK and its metabolite 20
Assay type: in vivo, healthy Chinese volunteers
Outline: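 Healthy adults given one oral tablet dose fasting (overnight, or 10 h in a crossover food-effect arm); 30 subjects from the 100/200/400 mg groups were pooled with 24 from 200 mg fasting periods. Plasma was stored at −70°C, extracted with MTBE plus internal standards and assayed by LC-MS/MS. Cmax was observed and AUClast calculated by linear trapezoid, each divided by dose. The metabolite/parent ratio was also calculated. Genotyping used Sequenom MassARRAY, and log-transformed values were compared by one-way ANOVA.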

[1] = ABCG2 rs3114018 AA (first line), mean (SD)
[2] = ABCG2 rs3114018 AA (third line), mean (SD)

CC(C)=CCC[C@](C)(O[C@@H]1O[C@H](CO)[C@@H](O)[C@H](O)[C@H]1O)[C@H]1CC[C@]2(C)[C@@H]1[C@H](O)C[C@@H]1[C@@]3(C)CC[C@H](O)C(C)(C)[C@@H]3CC[C@]12C [Ginsenoside compound K, 20-O-beta-D-glucopyranosyl-20(S)-protopanaxadiol]
CK Cmax/D (ABCG2 rs2725248 CC, mean (SD)): 4.46 (1.08) | CK AUClast/D [1]: 25.71 (14.88) | CK Cmax/D [1]: 3.40 (1.60) | CK AUClast/D [2]: 26.43 (22.97) | CK Cmax/D [2]: 3.36 (2.54) | CK AUClast/D (ABCG2 rs3114018 CA, mean (SD)): 30.74 (15.11) | CK Cmax/D (ABCG2 rs3114018 CA, mean (SD)): 4.02 (2.12) | CK AUClast/D (ABCG2 rs6857600 CC, mean (SD)): 29.60 (19.18) | CK Cmax/D (ABCG2 rs6857600 CC, mean (SD)): 3.72 (2.28) | CK AUClast/D (ABCG2 rs6857600 TC, mean (SD)): 26.00 (7.52) | CK Cmax/D (ABCG2 rs6857600 TC, mean (SD)): 3.79 (1.18) | CK AUClast/D (ABCG2 rs6857600 TT, mean (SD)): 16.47 (5.68) | CK Cmax/D (ABCG2 rs6857600 TT, mean (SD)): 2.37 (0.75) | CK AUClast/D (ABCG2 rs12505410 GG, mean (SD)): 36.50 (20.67) | CK Cmax/D (ABCG2 rs12505410 GG, mean (SD)): 3.96 (1.91) | CK AUClast/D (ABCG2 rs12505410 GT, mean (SD)): 33.35 (21.92) | CK Cmax/D (ABCG2 rs12505410 GT, mean (SD)): 4.39 (2.76) | CK AUClast/D (ABCG2 rs12505410 TT, mean (SD)): 22.29 (7.69) | CK Cmax/D (ABCG2 rs12505410 TT, mean (SD)): 3.00 (1.05) | CK AUClast/D (ABCG2 rs17731799 GG, mean (SD)): 25.71 (14.88) | CK Cmax/D (ABCG2 rs17731799 GG, mean (SD)): 3.40 (1.60) | CK AUClast/D (ABCG2 rs17731799 GT, mean (SD)): 32.10 (14.45) | CK Cmax/D (ABCG2 rs17731799 GT, mean (SD)): 4.13 (1.88) | CK AUClast/D (ABCG2 rs17731799 TT, mean (SD)): 26.40 (21.35) | CK Cmax/D (ABCG2 rs17731799 TT, mean (SD)): 3.47 (2.62) | CK AUClast/D (CFTR rs213950 AG, mean (SD)): 26.46 (20.44) | CK Cmax/D (CFTR rs213950 AG, mean (SD)): 3.36 (2.54) | CK AUClast/D (CFTR rs213950 GG, mean (SD)): 31.13 (15.12) | CK Cmax/D (CFTR rs213950 GG, mean (SD)): 4.14 (1.85) | CK AUClast/D (CFTR rs213968 CC, mean (SD)): 30.36 (14.71) | CK Cmax/D (CFTR rs213968 CC, mean (SD)): 4.14 (1.90) | CK AUClast/D (CFTR rs213968 CT, mean (SD)): 27.70 (20.72) | CK Cmax/D (CFTR rs213968 CT, mean (SD)): 3.43 (2.53) | CK AUClast/D (CFTR rs213968 TT, mean (SD)): 28.15 (14.72) | CK Cmax/D (CFTR rs213968 TT, mean (SD)): 3.81 (1.64) | CK AUClast/D (CFTR rs213976 GG, mean (SD)): 27.63 (17.53) | CK Cmax/D (CFTR rs213976 GG, mean (SD)): 3.62 (1.91) | CK AUClast/D (CFTR rs213976 GT, mean (SD)): 28.13 (20.65) | CK Cmax/D (CFTR rs213976 GT, mean (SD)): 3.63 (2.58) | CK AUClast/D (CFTR rs213976 TT, mean (SD)): 29.55 (14.70) | CK Cmax/D (CFTR rs213976 TT, mean (SD)): 3.89 (1.85) | CK AUClast/D (CFTR rs1042077 GG, mean (SD)): 28.15 (14.72) | CK Cmax/D (CFTR rs1042077 GG, mean (SD)): 3.81 (1.64) | CK AUClast/D (CFTR rs1042077 GT, mean (SD)): 27.96 (21.11) | CK Cmax/D (CFTR rs1042077 GT, mean (SD)): 3.46 (2.58) | CK AUClast/D (CFTR rs1042077 TT, mean (SD)): 30.54 (15.14) | CK Cmax/D (CFTR rs1042077 TT, mean (SD)): 4.12 (1.95) | CK AUClast/D (CFTR rs2106155 AA, mean (SD)): 25.97 (16.89) | CK Cmax/D (CFTR rs2106155 AA, mean (SD)): 3.41 (1.86) | CK AUClast/D (CFTR rs2106155 CA, mean (SD)): 31.04 (21.72) | CK Cmax/D (CFTR rs2106155 CA, mean (SD)): 4.02 (2.69) | CK AUClast/D (CFTR rs2106155 CC, mean (SD)): 29.28 (14.69) | CK Cmax/D (CFTR rs2106155 CC, mean (SD)): 3.86 (1.85) | CK AUClast/D (CFTR rs2237726 CC, mean (SD)): 29.76 (14.41) | CK Cmax/D (CFTR rs2237726 CC, mean (SD)): 3.89 (1.81) | CK AUClast/D (CFTR rs2237726 CT, mean (SD)): 26.16 (19.95) | CK Cmax/D (CFTR rs2237726 CT, mean (SD)): 3.35 (2.25) | CK AUClast/D (CFTR rs2237726 TT, mean (SD)): 32.16 (19.24) | CK Cmax/D (CFTR rs2237726 TT, mean (SD)): 3.98 (2.20) | CK AUClast/D (CFTR rs4148711 AA, mean (SD)): 28.15 (14.72) | CK Cmax/D (CFTR rs4148711 AA, mean (SD)): 3.81 (1.64) | CK AUClast/D (CFTR rs4148711 AT, mean (SD)): 27.70 (20.72) | CK Cmax/D (CFTR rs4148711 AT, mean (SD)): 3.43 (2.53) | CK AUClast/D (CFTR rs4148711 TT, mean (SD)): 29.34 (14.49) | CK Cmax/D (CFTR rs4148711 TT, mean (SD)): 3.89 (1.63) | CK AUClast/D (NR1I2 rs1464602 AA, mean (SD)): 28.65 (21.81) | CK Cmax/D (NR1I2 rs1464602 AA, mean (SD)): 3.54 (2.35) | CK AUClast/D (NR1I2 rs1464602 AG, mean (SD)): 33.46 (13.69) | CK Cmax/D (NR1I2 rs1464602 AG, mean (SD)): 4.62 (2.09) | CK AUClast/D (NR1I2 rs1464602 GG, mean (SD)): 20.43 (9.71) | CK Cmax/D (NR1I2 rs1464602 GG, mean (SD)): 2.65 (1.27) | CK AUClast/D (NR1I2 rs1523127 AA, mean (SD)): 29.24 (18.87) | CK Cmax/D (NR1I2 rs1523127 AA, mean (SD)): 3.82 (2.36) | CK AUClast/D (NR1I2 rs1523127 CA, mean (SD)): 27.08 (14.85) | CK Cmax/D (NR1I2 rs1523127 CA, mean (SD)): 3.53 (1.71) | CK AUClast/D (NR1I2 rs1523127 CC, n = 1): 28.50 (−) ^2) | CK Cmax/D (NR1I2 rs1523127 CC, n = 1): 3.49 (−) ^2) | CK AUClast/D (NR1I2 rs2276707 CC, mean (SD)): 25.30 (13.16) | CK Cmax/D (NR1I2 rs2276707 CC, mean (SD)): 3.46 (1.86) | CK AUClast/D (NR1I2 rs2276707 CT, mean (SD)): 30.38 (20.00) | CK Cmax/D (NR1I2 rs2276707 CT, mean (SD)): 3.88 (2.41) | CK AUClast/D (NR1I2 rs2276707 TT, mean (SD)): 28.36 (15.79) | CK Cmax/D (NR1I2 rs2276707 TT, mean (SD)): 3.71 (1.90) | CK AUClast/D (NR1I2 rs2472682 AA, mean (SD)): 21.56 (9.07) | CK Cmax/D (NR1I2 rs2472682 AA, mean (SD)): 2.87 (1.20) | CK AUClast/D (NR1I2 rs2472682 CA, mean (SD)): 34.34 (20.92) | CK Cmax/D (NR1I2 rs2472682 CA, mean (SD)): 4.45 (2.60) | CK AUClast/D (NR1I2 rs2472682 CC, mean (SD)): 24.44 (13.14) | CK Cmax/D (NR1I2 rs2472682 CC, mean (SD)): 3.17 (1.39) | CK AUClast/D (NR1I2 rs6785049 AA, mean (SD)): 22.20 (13.19) | CK Cmax/D (NR1I2 rs6785049 AA, mean (SD)): 2.88 (1.46) | CK AUClast/D (NR1I2 rs6785049 AG, mean (SD)): 32.86 (19.88) | CK Cmax/D (NR1I2 rs6785049 AG, mean (SD)): 4.27 (2.46) | CK AUClast/D (NR1I2 rs6785049 GG, mean (SD)): 24.29 (12.99) | CK Cmax/D (NR1I2 rs6785049 GG, mean (SD)): 3.22 (1.69) | CK AUClast/D (NR1I2 rs7643645 AA, mean (SD)): 26.64 (13.51) | CK Cmax/D (NR1I2 rs7643645 AA, mean (SD)): 3.76 (2.21) | CK AUClast/D (NR1I2 rs7643645 AG, mean (SD)): 27.63 (13.83) | CK Cmax/D (NR1I2 rs7643645 AG, mean (SD)): 3.41 (1.51) | CK AUClast/D (NR1I2 rs7643645 GG, mean (SD)): 39.83 (34.46) | CK Cmax/D (NR1I2 rs7643645 GG, mean (SD)): 5.06 (3.69)
